These results are taken from ChEMBL document CHEMBL4229399, “Discovery and optimization of aspartate aminotransferase 1 inhibitors to target redox balance in pancreatic ductal adenocarcinoma” (Bioorg Med Chem Lett, 2018).

Usually half-life stands for the time needed for the level to fall by half in the phase considered. Low values mean fast loss, high ones slow loss. By Cmax is commonly meant the peak of the concentration-time curve. What is called AUC is concentration integrated over time. For orientation: IC50 means the point on the concentration scale where inhibition reaches its midpoint. Read a low IC50 as inhibition by little substance.

A short description of data set [1]: Half life in CD-1 mouse at 20 mg/kg administered via oral gavage by LC-MS/MS analysis. It is filed as ADME, organism-based. Particulars: in vivo. The essentials:
(§1)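 Female CD1 mice, 9 weeks old, oral gavage at 20 mg/kg (5 mL/kg). Fasted overnight, with food returned after the 4-h bleed. Blood sampled retro-orbitally at 0.5, 1, 4, 8 and 24 h, n = 3 per time point. Plasma separated by centrifugation and frozen at -80 °C. Drug level quantified by LC/MS/MS from analyte peak area.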

Data set [2] is described as follows: Cmax in CD-1 mouse at 20 mg/kg administered via oral gavage by LC-MS/MS analysis. It is filed as ADME, organism-based. Further details: dose 20 mg/kg, route oral. The following applies: in vivo. The essentials:
as §1

The next data set concerns Mus musculus. The data set is described as follows: AUC (0 to 24 hrs) in CD-1 mouse at 20 mg/kg administered via oral gavage by LC-MS/MS analysis. Particulars: in vivo. It is filed as ADME, organism-based. Further details: time < 24 hr, dose 20 mg/kg, route oral. The essentials:
as §1

Data set [3] concerns the target T1, Aspartate aminotransferase, cytoplasmic (Homo sapiens, UniProt P17174). Description: Inhibition of GOT1 (unknown origin) using aspartate and alpha-ketoglutarate as substrate after 20 mins by GLOX enzyme-coupled fluorescence assay. The procedure, abridged:
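GOT1 (~1 nM, set per purification for a 20 min linear reaction) with aspartate 4 mM and alpha-ketoglutarate 0.5 mM (KM levels). Glutamate is turned over by GLOX (80 nM), and the H2O2 drives HRP (0.05 U/mL) oxidation of Amplex Red (15 µg/mL). Buffer: 100 mM HEPES, 100 mM KCl. Run 20 min at 37 °C; resorufin fluorescence read at 530/550 nm.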

Data set [4] in a line: Stability in mouse plasma assessed as parent compound remaining after 4 hrs. It is filed as ADME, cell-free. Particulars: read-out: Stability.
Data set [5] has as its target T1, Aspartate aminotransferase, cytoplasmic. Description: Inhibition of GOT1 (unknown origin) using aspartate and alpha-ketoglutarate as substrate after 20 mins by MDH1 enzyme-coupled fluorescence assay. The essentials: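 Oxaloacetate from GOT1 (~1 nM) is reduced by MDH1 (0.3 µg/mL final) using NADH (250 µM final). Loss of NADH fluorescence is read at 340/445 nm. Substrates aspartate 4 mM and alpha-ketoglutarate 0.5 mM. Buffer: 100 mM HEPES, 100 mM KCl. Incubated 20 min at 37 °C. Mean of n = 3.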

SMILES strings stand for the structures. The source made the active and inactive calls.

T1 sequence (P17174 whole entry): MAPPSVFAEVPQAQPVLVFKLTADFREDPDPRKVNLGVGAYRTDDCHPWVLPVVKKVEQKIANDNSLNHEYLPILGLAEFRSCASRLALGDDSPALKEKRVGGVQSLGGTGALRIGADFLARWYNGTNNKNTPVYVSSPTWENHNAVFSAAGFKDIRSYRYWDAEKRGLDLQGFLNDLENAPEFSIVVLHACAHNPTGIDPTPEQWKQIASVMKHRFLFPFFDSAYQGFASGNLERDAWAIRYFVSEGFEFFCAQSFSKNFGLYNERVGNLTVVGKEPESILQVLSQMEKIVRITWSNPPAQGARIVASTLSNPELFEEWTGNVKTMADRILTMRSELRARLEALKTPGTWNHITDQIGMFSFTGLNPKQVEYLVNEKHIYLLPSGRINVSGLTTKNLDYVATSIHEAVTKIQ

On to `O=C(Nc1ccccc1)N1CCN(c2cccc3[nH]ccc23)CC1`, for which the half-life in data set [1] was 42 min. Further, the highest level in data set [2] (Cmax) was 4130 ng/mL. The same molecule returned an area under the curve (AUC) with Mus musculus of 11734 ng·h/mL. Also, the inhibition result in data set [3] is “Active”. Also, in data set [4], the remaining at 4 h was over 95%. In data set [5], this molecule returned an IC50 of 85 µM.
